Screening data from PubChem BioAssay.
In the library only some 4.1% were active in any assay of this set; here they are far more common.
TbMetRS inhib: blocks T. brucei methionyl-tRNA synthetase activity; purified T. brucei MetRS, ATP depletion, Kinase-Glo luminescence; inhibition, % at 11.9 µM; 0.4% of 360,000 active; AID 624268;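 active means inhibition above a per-plate cutoff of the control wells' mean inhibition plus 3 SD, cut at about 5.5% in these data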;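 further: 0% = DMSO wells median and 100% = median of wells with control inhibitor compound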
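assay system = parasite MetRS enzyme | timing = 15 min preincubation, 2 h reaction, all 25 °C | evaluation = percent inhibition relative to median high and low control wells | medium = HEPES buffer containing pyrophosphatase, BSA, spermine, DTT | compound = single dose, 11.9 µM final nominal, 0.9% final DMSO | detection = Kinase-Glo luminescence, ATP depletion format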
Efflux pump mplx: antifungal efflux pump inhibition, Nile Red retention. S. cerevisiae Candida pump triplex. inhibition, % at 10 µM. 0.44% of 330,000 active. AID 485275;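 active means plate passing quality check with inhibition over a set limit, or well fluorescence over plate mean plus 4 SD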;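 further: Nile Red retained in pooled yeast measured as flow cytometry median fluorescence; 0% = buffer negative control and 100% = Enniatin B positive control; higher means more Nile Red kept so more efflux inhibition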
H9c2 TAG inh: triacylglycerol accumulation inhibition; H9c2 cells, Nile Red lipid (TAG) fluorescence; cells loaded with 200 µM oleic acid; inhibition, % at 12.5 µM; 0.66% of 230,000 active;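 active means pattern-corrected inhibition of lipid staining of at least 50% with the nuclear-stain viability signal not falling by more than 50%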;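 further: 0% = DMSO wells and 100% = triacsin C control wells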
AHR act: activates the human aryl hydrocarbon receptor. activation, % at 5 µM. AHR-responsive luciferase reporter cells, luminescence. 2.5% of 320,000 active; in the data active means activation above about 47%;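 further: 0% = vehicle wells and 100% = reference agonist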
Target sequence (P35869 whole entry, looked up): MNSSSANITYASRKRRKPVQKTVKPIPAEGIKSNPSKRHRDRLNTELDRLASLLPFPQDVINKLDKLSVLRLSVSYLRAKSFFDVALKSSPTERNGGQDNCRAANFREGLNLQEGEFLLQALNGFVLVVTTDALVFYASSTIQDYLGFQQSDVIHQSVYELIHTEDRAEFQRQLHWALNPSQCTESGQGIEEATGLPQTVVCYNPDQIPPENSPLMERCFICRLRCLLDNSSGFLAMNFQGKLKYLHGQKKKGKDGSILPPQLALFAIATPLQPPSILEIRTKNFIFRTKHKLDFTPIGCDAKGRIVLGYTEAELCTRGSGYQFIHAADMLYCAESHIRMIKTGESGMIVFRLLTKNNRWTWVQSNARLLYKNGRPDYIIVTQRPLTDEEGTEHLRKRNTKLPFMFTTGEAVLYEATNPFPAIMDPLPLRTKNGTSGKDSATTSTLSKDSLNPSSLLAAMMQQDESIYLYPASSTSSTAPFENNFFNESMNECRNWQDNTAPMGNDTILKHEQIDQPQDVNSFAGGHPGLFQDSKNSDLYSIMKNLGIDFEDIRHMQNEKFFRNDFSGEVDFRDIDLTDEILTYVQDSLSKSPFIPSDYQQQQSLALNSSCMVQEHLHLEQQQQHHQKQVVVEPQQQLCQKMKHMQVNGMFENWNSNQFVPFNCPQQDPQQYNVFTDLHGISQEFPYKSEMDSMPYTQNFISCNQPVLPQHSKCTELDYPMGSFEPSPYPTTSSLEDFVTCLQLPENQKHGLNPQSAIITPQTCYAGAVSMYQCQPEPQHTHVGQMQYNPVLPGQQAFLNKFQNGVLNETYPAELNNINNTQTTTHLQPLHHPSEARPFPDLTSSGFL
SMARCA2 act: SMARCA2 function activation, primary screen. activation, % at 9.1 µM. 1% of 370,000 active. AID 652017. MG213 cells, MMTV-luciferase reporter, dexamethasone, overnight; in the data active means activation above about 7.8%;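 further: 0% = vehicle wells and 100% = reference activator wells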
Tb MetRS conf: confirmation of Trypanosoma brucei MetRS inhibitors. shares compounds with TbMetRS inhib. 93% of 1,400 active. inhibition, % at 11.9 µM. T. brucei MetRS enzyme, luminescence (ATP depletion); in the data active means inhibition above about 7%
Jurkat tox: kills Jurkat cells in T. brucei MetRS counterscreen; inhibition, % at 8.3 µM; shares compounds with TbMetRS inhib; Jurkat cells viability, ATP luminescence; 12% of 1,400 active; in the data active means inhibition above about 15%;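 further: 0% = vehicle and 100% = reference inhibitor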
Tb MetRS inh FP: orthogonal test for Trypanosoma brucei MetRS inhibitors; shares compounds with TbMetRS inhib; purified T. brucei MetRS, fluorescence polarization; inhibition, % at 11.9 µM; 44% of 1,400 active; AID 651607; in the data active means inhibition above about 17%;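 further: 0% = vehicle wells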
The depositor's hits bear a star; x = no result shown.

SMILES | TbMetRS inhib | Efflux pump mplx | H9c2 TAG inh | AHR act | SMARCA2 act | Tb MetRS conf | Jurkat tox | Tb MetRS inh FP
CCOC(=O)c1c(C)oc2c1c(CN1CCN(CCO)CC1)c(O)c1ccccc12 | -1 | x | 8 | x | -1 | x | x | x
CC(C)CNc1cccc2c1S(=O)(=O)N[C@@H](Cc1ccccc1)CO2 | x | x | x | x | -3 | x | x | x
Nc1nnc(CC(=O)N/N=C/c2ccc(-c3ccc(Cl)cc3Cl)o2)s1 | 11* | 0 | -14 | -2 | -3 | 3 | 4 | 5
Cc1nn(-c2ccccc2)c2sc(C(=O)NC3CCCc4ccccc43)cc12 (stereo not drawn) | x | x | x | x | -5 | x | x | x
Cc1ccc2[nH]cc(S(=O)(=O)c3ccc(C)c(C)c3)c(=O)c2c1 | 6.8* | 0 | x | 0 | 0 | 38* | 4 | 9
CCOC(=O)C1=C(CC)Nc2ccccc2N=C1NC(=O)Nc1ccc(Cl)c(Cl)c1 | 37* | 0 | 13 | 27 | -4 | 97* | 17* | 117*
Cc1ccc2nc(-c3ccc(NC(=O)CSc4nnc(Cc5cccs5)n4C)cc3)sc2c1 | x | x | x | x | -2 | x | x | x
COc1ccc(C(=O)N/C(=C\c2cccs2)c2nc3ccccc3[nH]2)cc1OC | 8.2* | 0 | x | 20 | 0 | 16* | 0 | 2
CCCc1nc(NCc2ccccn2)c2nnn(Cc3ccccc3F)c2n1 | -1 | 0 | -9 | 1 | 1 | x | x | x
Cc1nn(-c2ccccc2)c(C)c1/C=N\NC(=O)CSc1nc2ccccc2n1Cc1ccc(Cl)cc1 | x | x | x | x | 2 | x | x | x
C#Cc1ccc([C@H]2C=C(C(=O)NCc3nc4ccccc4[nH]3)O[C@@H](OCc3ccc(CO)cc3)C2)cc1 | 32* | 0 | x | 35 | 0 | 85* | 0 | 68*
COCCN1CC(=O)N2C(c3cccc(OC)c3)c3[nH]c4ccccc4c3C[C@H]2C1=O (stereo partly drawn) | 11* | 1 | x | 10 | 2 | 24* | 0 | 7
Cc1ccc2nc(SCC(=O)NCc3ccc(S(N)(=O)=O)cc3)[nH]c2c1 | 0 | 0 | x | 22 | -2 | x | x | x
Cc1ccccc1-c1nnc(-c2ccccc2)o1 | 0 | 0 | -2 | 30 | 6 | x | x | x
Cc1cc(N2C(=O)C(O)=C(C(=O)c3ccco3)C2c2ccc(Cl)cc2)no1 (stereo not drawn) | 6.1* | 0 | x | -3 | -1 | 4 | 6 | -3
O=C(CCCOc1ccc(Cl)cc1Cl)NCCCn1ccnc1 | 6.5* | 0 | x | 16 | 0 | 18* | -7 | 11
O=C(c1ccncc1)c1ccc(N2CCN(C3CC(=O)N(Cc4cccs4)C3=O)CC2)cc1 (stereo not drawn) | 6.6* | 0 | -14 | 4 | -6 | 14* | 11 | 6
CCNC(=S)NNC(=O)c1ccc(=O)n(Cc2ccccc2)c1 | 22* | 0 | 2 | 0 | -1 | 37* | 1 | 22*
CN1C(=O)[C@@]2(C3=C(CCCC3=O)OC3=C2C(=O)OC2(CCCCC2)C3)c2ccccc21 | x | x | x | x | -1 | x | x | x
C=CCNC(=S)NNC(=O)c1ccc(=O)n(Cc2ccc(Cl)cc2Cl)c1 | 34* | 1 | 4 | -1 | -5 | 44* | 6 | 32*
O=C(NCCSc1ccc(Br)cc1)c1ccccc1 | 0 | 0 | x | 14 | 0 | x | x | x
COC[C@@H]1CCCN1c1cccc2c1S(=O)(=O)N(C1CC1)CCCO2 | x | x | x | x | -3 | x | x | x
Cc1cccc(CCNC(=O)c2cc(S(=O)(=O)N3CCCCC3)c[nH]2)c1 | 27* | 0 | -3 | 5 | -1 | 46* | 7 | 28*
C[C@@H]1C=C(C(=O)NCc2nc3ccccc3[nH]2)O[C@H](OCc2ccc(CO)cc2)C1 | 69* | 0 | -15 | 6 | 1 | 96* | 6 | 72*
O=C(Nc1ccc(Cl)cc1)Nc1cc(S(=O)(=O)N2CCOCC2)ccc1N1CCCC1 | 38* | 0 | -16 | 10 | -4 | 60* | -4 | 35*
Nc1[nH]c(C(=O)c2ccccc2)c(-c2ccc(Cl)cc2F)c1C(=O)NCCc1c[nH]c2ccccc12 | x | x | x | x | -3 | x | x | x
